# Reference: ChEMBL document CHEMBL2346637, “Effects of alkyl side chain modification of coenzyme Q10 on mitochondrial respiratory chain function and cytoprotection” (Bioorg Med Chem, 2013)
# Key:
# [1] = tested on: CCRF-CEM; assay: Antioxidant activity in human CEM cells assessed as suppression of diethyl maleate-induced ROS production at 1 uM incubated for 16 hrs prior to diethyl maleate challenge measured after 1 hr by DCFH-DA staining-based flow cytometric analysis relative to untreated control; format: functional
# Method in brief: (§1)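 CEM cells (5 × 10⁵ in 1 mL) preincubated with compound 16 h at 37 °C, 5% CO₂; then 5 mM DEM for 1 h. Cells washed in PBS and loaded with 10 µM DCFH-DA for 25 min at 37 °C in the dark, then washed twice. Read by flow cytometry, 488 nm excitation, FL1-H 530 nm channel, 10,000 events after debris gating.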
# [2] = tested on: CCRF-CEM; assay: Cytoprotective effect in human CEM cells assessed as reduction of diethyl maleate-induced oxidative stress measured cell viability at 5 uM incubated for 17 hrs prior to diethyl maleate challenge measured after 6 hrs by trypan blue exclusion assay relative to untreated control; format: functional
# Method in brief: (§2)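 CEM cells seeded at 5 × 10⁵ cells/mL with compound and held 17 h at 37 °C, 5% CO₂. Oxidative stress then induced with 5 mM DEM for 6 h. Viability counted on a hemocytometer by 0.4% trypan blue exclusion and expressed as percent of untreated control (untreated = 100%). Means ± S.E.M., n = 3.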
# [3] = organism: Bos taurus; assay: Inhibition of NADH-ubiquinone oxidoreductase activity in bovine heart submitochondrial particles using coenzyme Q1 as substrate after 5 mins by spectrophotometric analysis relative to untreated control
# Method in brief: (§3)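 Twelve micrograms of bovine heart SMPs incubated 5 min at 39 °C with compound in 50 mM phosphate buffer, pH 7.4, with 0.25 M sucrose, 1 mM MgCl₂, antimycin A and 2 mM KCN. Reaction started with NADH and coenzyme Q₁ (each 50 µM). Decrease in NADH absorbance read at 340 nm. IC₅₀ and maximum achievable inhibition reported.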
# [4] = Inhibition of NADH-ubiquinone oxidoreductase activity in bovine heart submitochondrial particles using coenzyme Q1 as substrate after 5 mins by spectrophotometric analysis; set-up: species or system Bos taurus; method in brief: as §3
# [5] = tested on: CCRF-CEM; assay: Cytoprotective effect in human CEM cells assessed as reduction of diethyl maleate-induced oxidative stress measured cell viability at 0.5 uM incubated for 17 hrs prior to diethyl maleate challenge measured after 6 hrs by trypan blue exclusion assay relative to untreated control; format: functional; method in brief: as §2
# [6] = Effect on cellular respiration in rat RGC5 cells assessed as increase in mitochondrial oxygen consumption at 10 uM after 24 hrs by fluorescence assay relative to vehicle-treated control; format: functional
# Method in brief: (§4)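 RGC-5 cells (DMEM, 10% FBS, phenol-red free) at 70,000 per well in 384-well oxygen biosensor plates, allowed to attach 20–30 min. Compounds added from DMSO stock via PBS dilution, final 3 or 10 µM, 0.1% DMSO. Six vehicle and six FCCP wells per plate. Incubated at 37 °C, 5% CO₂ for 1.5 or 24 h. Fluorescence read at 485/630 nm and expressed as fold change over vehicle at each time point. Two-tailed t test.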
# [7] = organism: Bos taurus; assay: Inhibition of NADH oxidase in bovine heart submitochondrial particles at 10 uM after 5 mins by spectrophotometric analysis relative to untreated control; set-up: scale not given: the % may be the effect or the level left
# Method in brief: (§5)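 Bovine heart SMPs, stored in 0.25 M sucrose/10 mM Tris–HCl pH 7.4, were assayed at 30 µg protein/mL in 50 mM Hepes pH 7.5 with 5 mM MgCl₂ at 30 °C. SMPs pre-equilibrated with inhibitor for 5 min. NADH oxidation followed at 340 nm (ε 6.22 mM⁻¹ cm⁻¹). Initial rates taken from the linear trace and expressed relative to untreated control.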
# [8] = tested on: CCRF-CEM; assay: Cytoprotective effect in human CEM cells assessed as reduction of diethyl maleate-induced oxidative stress measured cell viability at 1 uM incubated for 17 hrs prior to diethyl maleate challenge measured after 6 hrs by trypan blue exclusion assay relative to untreated control; format: functional; method in brief: as §2
# [9] = tested on: CCRF-CEM; assay: (§6) Blockade of diethyl maleate-induced mitochondrial membrane potential collapse in human CEM cells assessed as cells with intact mitochondrial membrane potential at 1 uM incubated for 16 hrs prior to diethyl maleate challenge measured after 120 mins by TMRM-based flow cytometric analysis (reference value: 12%); format: functional
# Method in brief: (§7)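 Pretreatment: CEM cells (5 × 10⁵) with or without compound for 16 h, then 5 mM DEM for 120 min. Cells washed and resuspended in PBS with glucose, stained with 250 nM TMRM for 15 min at 37 °C in the dark, washed, and read at once by flow cytometry (488 nm excitation, FL2-H). 10,000 events per run. Percentage of cells with intact potential taken from the top-right quadrant. FCCP served as depolarized control. Means ± SEM of three independent experiments in duplicate.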
# [10] = tested on: CCRF-CEM; assay: as §6, with “at 0.5” for “at 1”; format: functional; method in brief: as §7
# [11] = Effect on cellular respiration in rat RGC5 cells assessed as increase in mitochondrial oxygen consumption at 3 uM after 1.5 hrs by fluorescence assay relative to vehicle-treated control; format: functional; method in brief: as §4
# [12] = Effect on cellular respiration in rat RGC5 cells assessed as increase in mitochondrial oxygen consumption at 3 uM after 24 hrs by fluorescence assay relative to vehicle-treated control; format: functional; method in brief: as §4
# [13] = organism: Bos taurus; assay: Inhibition of NADH oxidase in bovine heart submitochondrial particles at 5 uM after 5 mins by spectrophotometric analysis relative to untreated control; set-up: scale not given: the % may be the effect or the level left; method in brief: as §5
# [14] = tested on: CCRF-CEM; assay: Antioxidant activity in human CEM cells assessed as suppression of diethyl maleate-induced ROS production at 2.5 uM incubated for 16 hrs prior to diethyl maleate challenge measured after 1 hr by DCFH-DA staining-based flow cytometric analysis relative to untreated control; format: functional; method in brief: as §1
# [15] = Effect on cellular respiration in rat RGC5 cells assessed as increase in mitochondrial oxygen consumption at 10 uM after 1.5 hrs by fluorescence assay relative to vehicle-treated control; format: functional; method in brief: as §4
# [16] = organism: Bos taurus; assay: Inhibition of NADH oxidase in bovine heart submitochondrial particles at 1 uM after 5 mins by spectrophotometric analysis relative to untreated control; set-up: scale not given: the % may be the effect or the level left; method in brief: as §5
# [17] = tested on: CCRF-CEM; assay: Cytoprotective effect in human CEM cells assessed as reduction of diethyl maleate-induced oxidative stress measured cell viability at 0.1 uM incubated for 17 hrs prior to diethyl maleate challenge measured after 6 hrs by trypan blue exclusion assay relative to untreated control; format: functional; method in brief: as §2
Structure (SMILES),Imax [3] [%],IC50 [4] [µM],activity [7] [%],activity [13] [%],activity [16] [%],Activity [1] [%],Activity [2] [%],Activity [5] [%],fold change (FC) [6],Activity [8] [%],Activity [9] [%],Activity [10] [%],fold change (FC) [11],fold change (FC) [12],Activity [14] [%],fold change (FC) [15],Activity [17] [%]
COC1=C(OC)C(=O)C(CCCCCCCCCCN=[N+]=[N-])=C(C)C1=O,–,> 30,64,75,89.8,71,92,21,1.01,72,65,50,1.01,1.68,87,0.97,11
CCCCCCCCCCC1=C(C)C(=O)C(OC)=C(OC)C1=O [DECYLUBIQUINONE],–,> 30,61.5,83.3,93.5,80,87,62,1.08,79,88,78,1.19,0.99,95,1.2,69
CCCCCCCCCCCCCCCC1=C(C)C(=O)C(OC)=C(OC)C1=O,–,> 30,59.7,66.3,85.2,100,94,87,1.52,90,92,86,1.14,1.49,100,1.15,82

# These reach a lower IC50 [4]. Values come first.
Imax [3] [%],IC50 [4] [µM],activity [7] [%],activity [13] [%],activity [16] [%],Structure (SMILES),Activity [1] [%],Activity [2] [%],Activity [5] [%],fold change (FC) [6],Activity [8] [%],Activity [9] [%],Activity [10] [%],fold change (FC) [11],fold change (FC) [12],Activity [14] [%],fold change (FC) [15],Activity [17] [%]
55.4,14.9,78.7,81.9,88.3,COC1=C(OC)C(=O)C(CCCCCCCCCCC2CCCCC2)=C(C)C1=O,100,93,83,1.51,87,91,84,1.17,1.06,100,1.21,76
69,14.7,36.2,50.6,68.3,COC1=C(OC)C(=O)C(CCCCCCCCC(C)(C)C)=C(C)C1=O,88,93,43,1.16,72,85,70,1.08,1.55,100,1.05,9
75,5.8,13.4,20.3,58.3,COC1=C(OC)C(=O)C(CCCCCCCCCCO)=C(C)C1=O [IDEBENONE],45,74,38,0.98,71,59,35,1.12,0.98,65,0.99,25
